Experimental findings from ChEMBL document CHEMBL2177098, “Synthesis and evaluation of novel ¹⁸F labeled 2-pyridinylbenzoxazole and 2-pyridinylbenzothiazole derivatives as ligands for positron emission tomography (PET) imaging of β-amyloid plaques” (J Med Chem, 2012) are described below.

By Ki is commonly meant a measure of affinity in units of concentration, obtained from inhibition or displacement. A low value points to tighter binding.

Calls of active or inactive are those of the source. The rule behind the calls is not given here.

Data set [1] concerns Brain. The data set can be described thus: Ratio of drug uptake in brain at 2 mins to drug uptake in brain at 60 mins in CD1 mouse at 10 uCi, iv. Conditions: in vivo. The data set is classed as ADME, organism-based. In a few lines: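 Normal male ICR mice (5 weeks, about 20 g) received the 18F-labelled tracer in saline, 370 KBq per 100 μL, by tail-vein injection. Five mice per time point were killed at 2, 10, 30 and 60 min. Organs were weighed and gamma-counted against diluted aliquots of the injected dose to give % dose/g. The ratio is brain uptake at 2 min over brain uptake at 60 min.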

The nature of data set [2]: Displacement of [125I]-IMPY from amyloid beta (1 to 42) fibrils after 2 hrs by gamma-counting analysis. In a few lines: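 Competition binding with aggregated Aβ1-42 fibrils and [125I]IMPY (60000−100000 cpm/100 μL) in 0.05% BSA (1 mL total); inhibitors 10⁻⁴−10^−8.5 M in ethanol. Incubated 37 °C for 2 h, then GF/B vacuum filtration with PBS (0.02 M, pH 7.4) washes and γ counting. Three repeats; IC50 converted to Ki by Cheng−Prusoff.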

The subject of data set [3] is Brain. Briefly: Ratio of drug uptake in brain at 2 mins to drug uptake in brain at 60 mins in iv dosed ICR mouse. The data set is classed as ADME, organism-based. Conditions: in vivo.
The species named for data set [4] is Mus musculus. The data set can be described thus: Binding affinity to amyloid beta plaques in transgenic C57BL6 mouse cortex expressing APP Swedish mutant/PSEN1 at 370 KBq/100 ul after 1 hr by thioflavinS-staining method. The following applies: tested as the 18F-labelled form. The gist of the method:
(§1)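 Paraffin brain sections from 12-month-old Tg mice (C57BL6, APPswe/PSEN1) and age-matched controls, deparaffinized through xylene and graded ethanol, then PBS (0.2 M, pH 7.4) 30 min. Incubated with 18F tracer (370 KBq per 100 μL) 1 h at room temperature, washed in 40% EtOH, rinsed in water, then phosphor plate exposure 2 h. The same sections were afterwards stained with 0.125% thioflavin S in 10% EtOH for 3 min and washed in 40% EtOH.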

The test system of data set [5] is Mus musculus. Briefly: Binding affinity to amyloid beta plaques in transgenic C57BL6 mouse cortex expressing APP Swedish mutant/PSEN1 at 19.2 MBq, iv after 30 mins by autoradiographic analysis. The data set is classed as functional, organism-based. Conditions: 19.2 M, tested as the 18F-labelled form. The gist of the method: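 Ex vivo: Tg mouse (C57BL6, APPswe/PSEN1) given 19.2 MBq tracer in saline via tail vein; decapitated 30 min later. Brain frozen in liquid nitrogen, 20 μm sections cut and exposed to a phosphor plate for 5 h.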

For data set [6], the species on record is Mus musculus. The data set can be described thus: Binding affinity to amyloid beta plaques in transgenic C57BL6 mouse hippocampus expressing APP Swedish mutant/PSEN1 at 370 KBq/100 ul after 1 hr by thioflavinS-staining method. The data set is classed as tissue-based. Conditions: tested as the 18F-labelled form. In a few lines:
as §1

The species named for data set [7] is Mus musculus. The data set can be described thus: Binding affinity to amyloid beta plaques in transgenic C57BL6 mouse cortex expressing APP Swedish mutant/PSEN1 at 370 KBq/100 ul after 1 hr by autoradiographic analysis. Conditions: tested as the 18F-labelled form. The gist of the method: as §1
For data set [8], the species on record is Mus musculus. The data set can be described thus: Binding affinity to amyloid beta plaques in transgenic C57BL6 mouse hippocampus expressing APP Swedish mutant/PSEN1 at 370 KBq/100 ul after 1 hr by autoradiographic analysis. The data set is classed as tissue-based. The following applies: tested as the 18F-labelled form. The gist of the method: as §1
For data set [9], the system named is Mus musculus. The data set can be described thus: Binding affinity to amyloid beta plaques in transgenic C57BL6 mouse cortex expressing APP Swedish mutant/PSEN1 at 19.2 MBq, iv after 30 mins by thioflavinS-staining method. The data set is classed as functional, organism-based. Conditions: 19.2 M, tested as the 18F-labelled form.
Data set [10] addresses Amyloid-beta precursor protein (Homo sapiens) (UniProt P05067). Briefly: Binding affinity to amyloid beta plaques in Alzheimer patient brain at 370 KBq/100 ul after 1 hr by autoradiographic analysis. Conditions: tested as the 18F-labelled form.

Chain of Amyloid-beta precursor protein (Homo sapiens) (P05067 whole entry): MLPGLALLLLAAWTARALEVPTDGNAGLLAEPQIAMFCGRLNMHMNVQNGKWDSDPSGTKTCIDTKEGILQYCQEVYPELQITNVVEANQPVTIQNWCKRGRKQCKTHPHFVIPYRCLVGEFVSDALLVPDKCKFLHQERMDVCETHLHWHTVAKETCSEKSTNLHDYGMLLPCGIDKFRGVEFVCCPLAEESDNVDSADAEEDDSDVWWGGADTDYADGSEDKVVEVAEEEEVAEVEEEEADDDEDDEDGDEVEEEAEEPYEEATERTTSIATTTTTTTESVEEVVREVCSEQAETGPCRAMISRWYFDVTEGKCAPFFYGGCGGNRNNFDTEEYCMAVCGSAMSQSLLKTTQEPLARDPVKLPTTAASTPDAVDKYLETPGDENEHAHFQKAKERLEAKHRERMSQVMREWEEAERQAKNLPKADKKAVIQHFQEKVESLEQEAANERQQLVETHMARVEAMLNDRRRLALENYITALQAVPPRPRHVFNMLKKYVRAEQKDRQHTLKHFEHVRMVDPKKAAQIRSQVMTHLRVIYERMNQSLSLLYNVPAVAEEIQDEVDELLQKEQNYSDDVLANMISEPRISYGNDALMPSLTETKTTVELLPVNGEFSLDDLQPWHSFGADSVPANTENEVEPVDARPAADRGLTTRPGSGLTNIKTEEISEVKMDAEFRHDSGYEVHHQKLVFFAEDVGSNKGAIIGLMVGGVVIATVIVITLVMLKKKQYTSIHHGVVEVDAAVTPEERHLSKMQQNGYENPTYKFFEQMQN

For `CNc1ccc(/C=C/c2ccc(OCCOCCOCC[18F])nc2)cc1` [FLORBETAPIR F 18], the Ratio in the data set on Brain [1] was 3.9. Moreover, affinity in data set [2] was put at a Ki of 2.87 nM.
`CNc1ccc(/C=C/c2ccc(OCCOCCOCC[18F])cc2)cc1` [FLORBETABEN F18]: in the data set on Brain [3], the Ratio came out at 3.13. The molecule further showed a Ki in data set [2] of 6.7 nM.
On to `CNc1ccc(-c2nc3cc(OCCF)ccc3o2)cn1`, for which the result in the data set listed under Mus musculus [4], with Mus musculus [5], in the data set filed under Mus musculus [6], in the data set filed under Mus musculus [7], in the data set filed under Mus musculus [8] and in the data set on Mus musculus [9] was Active. The result in data set [10] was Active. This molecule yielded an inhibitory constant (Ki) in data set [2] of 8 nM.
